73 molecules from ChEMBL document CHEMBL4513216, “Probing the Open Global Health Chemical Diversity Library for Multistage-Active Starting Points for Next-Generation Antimalarials” (ACS Infect Dis, 2020) can be followed below.

A short description of this data set: Toxicity liver stage against HepG2, at 10uM. Details: test concentration 10 uM, cell line HepG2-A16-CD81EGFP. Particulars: human, HepG2-A16-CD81EGFP cells; read-out: INHIBITION
The format is cell-based. Put shortly:
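Uninfected HepG2-A16-CD81EGFP cells, 3 × 10^3 per well, 1536-well, plated on prespotted compound at 10 μM final, parasite-free screening media added to match infected plates; puromycin 10 μM positive, DMSO 0.5% negative; run in parallel with 48 h PbLuc assay at 37 °C, 5% CO2; viability by CellTiter-Glo luminescence, normalized to controls.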

As for `Cn1ccc(C(=O)Nc2nnc(-c3ccccn3)[nH]2)cc1=O`, the cytotoxicity at 10 µM is 6.69%. Take `Cn1cnc(-c2ccc(F)cc2)c1NC(=O)CCNC(=O)C(C)(C)C`: the cytotoxicity at 10 µM was found to be 3.84%. Under `CCCc1noc(CN2CCN(CCC(C)C)CC2)n1` stands -1.48%; under `Cc1ccc2c(c1)SCC(=O)N2CC(=O)N1CCCC1c1nccs1` (stereo not drawn), 12.4%. Under `c1ccc(CN2CCC3(CC2)Nc2ccccc2CO3)cc1` stands -0.719%. Under `CC(=O)NCCNC(=O)c1sc(-c2ccc(Cl)s2)nc1C` stands -1.28%; under `Cc1nc(C2CCCN2CCCS(=O)(=O)N(C)C)no1` (stereo not drawn), -4.69%; under `CC(NC(=O)COc1ccccc1I)C1CC1` (stereo not drawn), 2.72%. In the case of `Cc1cc(CN2CCN(C(=O)NCc3cccs3)CC2)on1`, the cytotoxicity at 10 µM is -1.68%.

With `c1cnn(Cc2cnc3n2CCN(CC2CCCCC2)C3)c1`, the cytotoxicity at 10 µM is -78.8%. For `COCCOc1ccc(NC(=O)N(CC2CCOC2)C2CC2)cn1` (stereo not drawn), the cytotoxicity at 10 µM is -1.29%. As to `Cc1ccc([C@@H]2CN(C(=O)c3ccccc3C)C[C@H]2N(C)C)cc1`, the cytotoxicity at 10 µM is -8.29%. Under `CCn1nnc2c1C(COC)CN(Cc1ccsc1)C2` (stereo not drawn) stands 2.3%. On to `CC(C)(C)n1ncc2c1CCCC2NCc1ccc2ncccc2c1` (stereo not drawn), for which the cytotoxicity at 10 µM came to 7.74%.

In the case of `O=C1CC(N(C(=O)c2ccc(F)c(C(F)(F)F)c2)C2CC2)C(=O)N1` (stereo not drawn), the cytotoxicity at 10 µM was -10.5%.

Take `c1ccc2c(NCC3(N4CCOCC4)CCSC3)ncnc2c1` (stereo not drawn): the cytotoxicity at 10 µM was determined as 57%. The value for `COc1ccccc1OCCCc1cncc(C(N)=O)c1` was -115%; that for `CN(Cc1cc(=O)c(O)co1)C1CCCN(c2ccccc2)C1` (stereo not drawn) was -3.17%. Turning to `CN(C)c1cccc(C(=O)N2CCC(c3n[nH]c(C4CC4)n3)CC2)c1`, the cytotoxicity at 10 µM was -11.2%. Under `Cc1ncsc1C(=O)N(C)Cc1cccc(Cl)c1` stands -1.27%; under `CCOc1ccc(CNC(=O)N2CCCC(CO)C2)cc1F` (stereo not drawn), 8.21%. The value for `CN(C)C(=O)CC1CC2(CCN(Cc3ccco3)CC2)c2ccccc21` (stereo not drawn) was -11.3%; that for `CSCCCN1CCn2nc(CNC(C)=O)cc2C1` was -13.6%. Under `COc1cccc(CNc2cc(C)nc(-c3ccncc3)n2)c1O` stands 59.1%; under `CNC(=O)c1cc(OC)c(OC)cc1N(C)S(C)(=O)=O`, -5.58%; under `CCn1ncc(CN2CCC(O)(Cn3ccc4ncccc43)CC2)c1C`, -0.692%. For the molecule `O=C(NCCN1CCCCCC1)c1cccc(Cl)c1Cl`, the cytotoxicity at 10 µM came to 5.8%. The value for `N#CCCN(C(=O)CCc1cscn1)c1ccc2c(c1)OCCO2` was -2.12%; that for `O=C(C1CCCC1)N1CCO[C@H]2[C@H](OCC3CCOCC3)CC[C@@H]21` was 5.05%; that for `Cc1cccc2c1ccn2CC(=O)O` was 9.49%. Consider `Cc1cnc(CN(C)C2CCN(CC(=O)Nc3nncs3)C2)o1` (stereo not drawn), for which the cytotoxicity at 10 µM worked out at 1.76%. Under `COCc1cccc(CNCc2c(C)nn(C)c2N2CCOCC2)c1` stands -8.93%. The value for `Cc1cccc(NC(=O)[C@@H]2CCCN2CC(=O)Nc2ccccc2)n1` was 2.45%; that for `Cc1ccc(C(=O)N2CC[C@@H](N(C)C)[C@@H]2Cc2cnn(C)c2)cn1` was -73.4%. The value for `O=c1n(Cc2ccc(C(F)(F)F)cc2)nc2ncccn12` was -4.06%; that for `O=C1CCC2(CCN(c3cccc(C(F)(F)F)n3)CC2)CN1CCO` was -18.2%; that for `Oc1cc(CCC2CCCCN2)cc(-c2ccncc2)c1` (stereo not drawn) was -12.7%.

For `COCc1ncn2c1CN(C(=O)c1cccc3cccnc13)CC2`, the cytotoxicity at 10 µM is -19.7%. The value for `O=C(C1CCC1)N1CCO[C@@H]2CNC[C@@H]21` was 1.44%; that for `COc1cccc(-c2n[nH]cc2-c2nc(CN3CCCC3)no2)c1` was -23.2%; that for `COCCN1CC2(CCC1=O)CCN(Cc1cc(F)ccc1Cl)CC2` was 5.29%. `Cn1c(=O)[nH]c(=O)n2c(CC(=O)NCc3ccccc3)cnc12`: the cytotoxicity at 10 µM stood at 7.77%. Under `CC(Cn1ccnc1)NC(=O)Nc1ccccn1` (stereo not drawn) stands -16.4%. Under `CC(=O)N1CC[C@@H]2CN(C(=O)c3ccco3)CCO[C@@H]2C1` stands 2.93%.

With `CCNC(=O)NC(=O)CSC(C)c1ccccc1F` (stereo not drawn), the cytotoxicity at 10 µM was 15.6%. The value for `Cc1nc(C2CCCN2CCc2ccccn2)no1` (stereo not drawn) was 7.28%; that for `COc1ccc(CC(=O)N2CC[C@@H]3[C@H](CC2)N(C)CCS3(=O)=O)cc1` was -104%. Under `Cc1[nH]nc(CCC(=O)NCC2COc3ccccc3C2)c1C` (stereo not drawn) stands -43.4%; under `CN(Cc1ccccn1)C(=O)CC1CCOc2ccccc21` (stereo not drawn), 11.6%; under `CC(O)c1cn(Cc2ccc(F)cc2)nn1` (stereo not drawn), 4.78%.

In the case of `c1ncc2c(n1)CN(c1ncnc3[nH]ccc13)CC2`, the cytotoxicity at 10 µM was -4.28%.

On to `c1cncc(-c2noc(CNc3ncnc4c3CCNCC4)n2)c1`, for which the cytotoxicity at 10 µM amounted to 3.18%. Under `CCCc1ccc(S(=O)(=O)NC2(CC(N)=O)CCC2)cc1` stands 17.9%; under `CC(=O)N1CCC(c2ncc(C(=O)Nc3ccc(F)cc3)c(C)n2)CC1`, 7.29%. The value for `CCN1CC2(CCC1=O)CCN(Cc1nncn1C)CC2` was 4.46%. The value for `CN1CCC(Oc2ccc(NC(=O)c3ccccc3)cc2)CC1` was -5.13%. Turning to `Cc1nc(C2CCCCN2C(=O)c2ccccc2)ncc1C(=O)N(C)C` (stereo not drawn), the cytotoxicity at 10 µM stood at 1.9%. Under `CN(C)S(=O)(=O)N1CCCC(c2ccncn2)C1` (stereo not drawn) stands -15.3%; under `CN(Cc1cc2cc(F)ccc2[nH]1)C(=O)C1CC(=O)N(C(C)(C)C)C1` (stereo not drawn), 0.993%; under `CC(C)N(C)Cc1cc(=O)n2c(n1)CN(C(=O)c1ccnnc1)CCC2`, 2.95%. As to `O=C(O)C[C@@H]1CCN(C(=O)C2CCCC2)C[C@@H]1CCN1CCCCC1`, the cytotoxicity at 10 µM was -6.51%. Under `O=C(CCc1ccccc1Cl)NS(=O)(=O)c1ccc2c(c1)OCCO2` stands -6.69%. The value for `COCCn1c(-c2cccc(OC)c2)cnc1NC(=O)NC(C)C` was 4.04%; that for `CCCn1c(C)c(CC(=O)N(C)CCOC)c2c1CC(C)(C)CC2=O` was -16.6%; that for `Cc1cc(C)n(Cc2cccc(C(=O)N(CCC#N)CCC#N)c2)n1` was 13.1%. The value for `Cc1nnc2n1CCN(Cc1c(Cl)ccc3cccnc13)C2` was 8.25%.

On to `COc1cccc(C2SCC(=O)Nc3n[nH]cc32)c1OC(C)C` (stereo not drawn), for which the cytotoxicity at 10 µM was found to be 5.09%.

Regarding `CSc1ccc(NC(=O)Cn2cc(NC(C)=O)cn2)cc1`, the cytotoxicity at 10 µM was 0.753%.

For the molecule `Cn1nccc1-c1ncc2c(c1C(=O)O)CCN(Cc1ccccc1)C2`, the cytotoxicity at 10 µM is 9.97%. Under `COC(=O)CNC(=O)c1nc(Br)sc1C(C)C` stands -172%; under `O=C(O)CC1COCCN1CCCc1ccccc1` (stereo not drawn), -0.541%. The value for `CC(C)(C)c1n[nH]cc1CNC1CCC(O)CC1` (stereo not drawn) was 2.33%; that for `CC(=O)N1CCN(C(C)c2nnc(CC(C)C)o2)CC1` (stereo not drawn) was 6.88%.
